Compound activity as filed in PubChem BioAssay.
The list is not random: actives were taken first. Their share in the collection is about 3%.
Cl transport mod – KCC2 (human) Cl- transport modulation; AID 1456; B-score of Tl+ flux slope (higher = more flux/activation; lower = inhibition) at 10 µM; KCC2 cells, thallium flux FluoZin-2 fluorescence; Q9H2X9; actives 2.2% (n = 190,000);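 active means thallium flux slope and its plate-corrected score both differing from the plate sample mean at a set confidence after two filtering rounds, in either direction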;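 further: slope of fluorescence scaled to starting intensity during 10 to 20 s after thallium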
PKD1 inh – PKD1 (human) kinase inhibition; actives 0.056% (n = 200,000); Q15139; AID 797; inhibition, % (concentration not given with the values); PKD1 kinase fluorescence polarization assay; in the data active means inhibition above about 50%
Rad51 HR inh – Rad51 (human) homologous recombination inhibition | Q06609 | hRad51 DNA strand exchange, fluorescence dequenching | inhibition, % at 10 µM | actives 0.085% (n = 200,000) | AID 1385;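 active means inhibition above 40% at the single screening dose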
Target sequence (Q06609 whole entry, looked up): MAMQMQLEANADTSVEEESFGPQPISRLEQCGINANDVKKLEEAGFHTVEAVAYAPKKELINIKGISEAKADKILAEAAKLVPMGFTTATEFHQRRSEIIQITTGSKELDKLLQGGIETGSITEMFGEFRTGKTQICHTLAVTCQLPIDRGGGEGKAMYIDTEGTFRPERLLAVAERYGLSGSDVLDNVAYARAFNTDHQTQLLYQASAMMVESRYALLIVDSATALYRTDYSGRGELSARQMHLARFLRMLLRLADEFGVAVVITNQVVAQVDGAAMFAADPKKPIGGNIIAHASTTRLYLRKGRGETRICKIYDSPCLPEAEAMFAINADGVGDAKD
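Material: Human Rad51 nucleoprotein filaments preassembled on unlabelled ssDNA | Also added: Labelled 47-mer dsDNA for strand exchange | Dosing: Single dose, 10 µM final compound | Schedule: 30-min compound preincubation and 15-min exchange, both room temperature | Technique: Fluorescence dequenching at 485/520 nm | Measure: Percent inhibition relative to plate controls and blanks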
ROMK mod – human ROMK K+ channel modulation, primary screen | P48048 | Tet-inducible ROMK, thallium flux fluorescence; actives lie on both sides | B-score at 10 µM | actives 2% (n = 130,000);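 active means signal ratio slope over the read window, or its plate-corrected B-score, at least 3 SD from the plate mean, either direction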;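 further: B-score of the F/F0 ratio slope over 7 to 12 s after thallium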
Target sequence (P48048 whole entry, looked up): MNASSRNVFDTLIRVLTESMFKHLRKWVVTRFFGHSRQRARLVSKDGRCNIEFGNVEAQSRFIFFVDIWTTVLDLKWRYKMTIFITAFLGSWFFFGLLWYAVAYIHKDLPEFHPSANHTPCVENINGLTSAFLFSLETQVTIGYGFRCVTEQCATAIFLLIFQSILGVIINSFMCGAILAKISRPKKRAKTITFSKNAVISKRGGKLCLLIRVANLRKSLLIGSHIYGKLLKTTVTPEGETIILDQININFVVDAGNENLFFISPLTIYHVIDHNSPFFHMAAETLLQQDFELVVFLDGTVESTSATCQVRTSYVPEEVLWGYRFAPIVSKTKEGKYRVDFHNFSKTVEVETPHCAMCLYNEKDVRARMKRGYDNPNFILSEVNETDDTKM
KCC2 sec1 – confirmation of human KCC2 transport modulators; shares compounds with Cl transport mod; HEK293-KCC2, thallium flux, FluoZin2 fluorescence; hits give high values; normalised thallium flux (F/F0 slope) at 10 µM; actives 15% (n = 3,700); AID 1713;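 active means thallium flux slope above the same plate's solvent-only control mean plus 3 SD; inconclusive means the two replicate wells disagree; inactive means no significant difference from solvent-only control wells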
KCC2 bumet counter – thallium flux persisting under bumetanide in KCC2 cells, counter-screen secondary assay | shares compounds with Cl transport mod | HEK293-KCC2 + bumetanide/ouabain, thallium flux FluoZin2; hits give high values | normalized thallium flux at 10 µM | actives 49% (n = 3,700) | AID 1714;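 active means thallium entry rate above the same plate's blocked-transporter control wells by more than 3 SD; inconclusive means the two repeat wells disagree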;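 further: raw slope of fluorescence over initial fluorescence between 10 and 20 s after thallium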
KCC2 secondary2 – KCC2 (human) modulation, second secondary assay. shares compounds with Cl transport mod. AID 1715. HEK293-KCC2, thallium flux FluoZin2 fluorescence; actives lie on both sides; F/F0 rise rate, 10–20 s post-thallium. actives 23% (n = 3,700). normalized thallium flux at 10 µM;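 active means thallium flux slope more than 3 SD above or below the plate's solvent-only control mean, mostly below; inconclusive means the two repeat wells disagreed; inactive means no significant shift from solvent-only controls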
HEK counter1 – counter-screen for KCC2 modulators: effect in parental HEK293 cells; shares compounds with Cl transport mod; thallium flux FluoZin2, ouabain; baseline-ratio fluorescence slope, 10–20 s after thallium; thallium flux rate (normalised fluorescence) at 10 µM; actives 46% (n = 3,700);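 active means thallium flux rate significantly above the same plate's solvent-only control wells, beyond their mean plus 3 SD; inconclusive means the two replicate wells gave conflicting results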
KCC2 retest ouab – KCC2 (human) modulation, ouabain retest; shares compounds with Cl transport mod; HEK293-KCC2, thallium flux FluoZin2 fluorescence; bidirectional: low = inhibitor, high = activator; raw Tl+ flux slope (below DMSO = inhibition, above = activation) at 10 µM; actives 48% (n = 3,700); AID 1717;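 active means thallium flux slope beyond 3 SD from same-plate DMSO control mean in most replicates, usually higher, sometimes lower; inconclusive means repeat tests gave conflicting results; inactive means no significant difference from controls in most replicates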;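 further: slope of initial-normalized fluorescence between seconds 10 and 20 after thallium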
HEK293 Tl flux2 – acts in parental HEK cells, second KCC2 counter-screen | shares compounds with Cl transport mod | thallium flux slope at 10 µM | actives 33% (n = 3,700) | HEK293 parental, thallium flux FluoZin-2 fluorescence slope;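 active means thallium flux slope above the same plate's solvent-control mean plus 3 SD in both duplicate wells; inconclusive means duplicate wells that disagreed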;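 further: run without ouabain in cells lacking the KCC2 cotransporter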
Numbers stand for hits; . = inactive; ? = inconclusive; / = no result shown.

SMILES	Cl transport mod	PKD1 inh	Rad51 HR inh	ROMK mod	KCC2 sec1	KCC2 bumet counter	KCC2 secondary2	HEK counter1	KCC2 retest ouab	HEK293 Tl flux2
CCC(=O)Nc1nc(-c2ccccc2)ns1	2.47	.	.	.	.	.	.	.	.	.
CC1=CC(=O)N(c2ccn(C)n2)C1=O	.	/	.	/	/	/	/	/	/	/
CN1CCN(C(=S)NC(=O)c2ccc(C(C)(C)C)cc2)CC1	11	.	/	.	.	0.018	.	0.016	?	0.015
C/C(=N\NC(=S)Nc1ccc(C)cc1)c1cccc(N)c1	9.4	.	.	.	0.018	0.053	.	0.063	0.048	0.017
O=C(Nc1ccccc1NS(=O)(=O)c1ccc(F)cc1)C1CCC1	.	.	.	.	/	/	/	/	/	/
CN(C(=O)c1cccc(C#N)c1)c1nnc(-c2cnccn2)s1	/	.	.	.	.	.	.	.	.	?
C/C(=N\NC(=S)Nc1cccc(C)c1)c1ccco1	78	.	.	/	0.028	0.085	?	0.063	0.058	0.062
CCOc1cc(/C=C2\N=C(SC)SC2=O)cc([N+](=O)[O-])c1OC(C)=O	/	.	/	.	?	0.0056	?	.	.	.
NC(=S)N=Nc1c(O)n(Cc2ccc(Br)cc2)c2ccccc12	.	.	.	/	/	/	/	/	/	/
CC(=O)Oc1c(-c2ccco2)oc2ccccc2c1=O	40	.	.	.	0.045	0.071	0.057	0.057	0.056	0.056
COc1ccccc1N1C(=S)N=C(Nc2c(C)cccc2C)C12CCCC2	6.2	/	.	/	.	0.048	.	0.015	.	0.012
Oc1cccc2ccc(/C=C/c3cccs3)nc12	15	.	.	/	.	0.019	.	0.013	?	.
CC1CCCC2(C1)NC(=S)N(c1ccccc1)N2 (stereo not drawn)	.	.	.	/	/	/	/	/	/	/
Cc1ccc(-c2nc3ccccc3c(=O)n2NC(=S)N(C)C)cc1	.	.	.	/	/	/	/	/	/	/
COc1ccccc1S(=O)(=O)Cc1ccc(C(=O)N2CCN(c3ccccn3)CC2)o1	.	.	.	/	/	/	/	/	/	/
O=C(c1ccc(COc2ccccc2Br)o1)N1CCN(c2ccccn2)CC1	-6.49	.	.	/	?	?	.	0.00576	0.0128	.
Cc1cccc(N(C(=O)CCC(=O)Nc2ccccn2)C(C(=O)NC(C)C)c2ccc(O)cc2)c1 (stereo not drawn)	-3.5	.	.	/	.	.	.	.	.	.
Cc1ccsc1-c1n[nH]c(=S)n1CC(C)C	.	.	/	.	/	/	/	/	/	/
O=C(NCC1CCCO1)C(c1cccs1)N(C(=O)c1ccc(-c2ccccc2)[nH]1)C1CCCC1 (stereo not drawn)	-5.7	.	/	/	.	.	?	.	0.015	.
COC(=O)C1=C(C)NC=C([N+](=O)[O-])C1c1ccc(OC)cc1 (stereo not drawn)	.	.	.	.	/	/	/	/	/	/
Cc1ccc2oc(-c3ccc(NC(=O)c4ccncc4)cc3O)nc2c1	.	.	.	.	/	/	/	/	/	/
CC1(C)CCC23CC[C@]4(C)C(OC2=O)(C3C1)[C@H]1O[C@H]1C1[C@@]2(C)CC[C@@H](O)C(C)(C)C2CC[C@]14C (stereo partly drawn)	/	/	.	/	/	/	/	/	/	/
CC(=O)NCC1CCCN(c2nc3nonc3nc2N(C)Cc2ccccc2)C1 (stereo not drawn)	-7	.	.	.	.	.	0.029	.	0.016	.
CCOc1ccc2nc(SC3CC(=O)N(c4cccc(OC)c4)C3=O)sc2c1 (stereo not drawn)	4.7	.	.	.	0.024	0.015	.	0.0093	0.022	?
O=C(NC(=S)N1CCCCCC1)c1ccccc1Cl	23	.	.	.	0.025	0.054	.	0.024	0.048	0.014
SMILES	Cl transport mod	PKD1 inh	Rad51 HR inh	ROMK mod	KCC2 sec1	KCC2 bumet counter	KCC2 secondary2	HEK counter1	KCC2 retest ouab	HEK293 Tl flux2
N#C/C(=N\Nc1ccc(Cl)c(Cl)c1)C(=O)C1CC1	-6	/	.	/	.	.	0.023	0.004	0.012	0.0074
Cc1ccc2nc3c(c(C(=O)OCC(=O)NC4CCS(=O)(=O)C4)c2c1)CCCC3 (stereo not drawn)	.	.	.	.	/	/	/	/	/	/
O=C(CCc1n[nH]c(=O)[nH]c1=O)Nc1cccc([N+](=O)[O-])c1	.	.	.	.	/	/	/	/	/	/
Cc1sc(NC(=O)CSC2=NCCS2)nc1-c1ccccc1	/	.	.	.	.	.	.	.	.	.
COc1ccc(N/C=C/c2nc(SC)nnc2C)cc1	-2.96	.	.	.	.	0.0022	0.0238	0.004	0.012	0.00771
COc1ccc(CNC(=O)c2csc(Cc3ccc(Cl)cc3)n2)cc1	/	.	/	/	.	?	0.0249	?	0.0152	.
CCc1nc(N2CCN(C(C)=O)CC2)c(C#N)c2c1COC(C)(C)C2	.	/	.	/	/	/	/	/	/	/
O=C(Cc1ccc(-n2cccc2)cc1)N1CCN(c2ccccc2F)CC1	-6.8	.	/	/	.	.	.	.	0.016	.
Cc1nnn(C23CC4CC(CC(CC(=O)Nc5ccc(C)c(C)c5)(C4)C2)C3)n1	.	.	.	.	/	/	/	/	/	/
COc1ccc(-c2nc3ccccc3[nH]2)cc1	.	.	.	.	/	/	/	/	/	/
COCCCNC(=O)C(=O)N/N=C/c1cc2c(cc1Br)OCO2	.	.	.	.	/	/	/	/	/	/
Cc1ccc2nc(-c3ccccc3)c(CN3CCOCC3)n2c1	4.3	.	.	.	.	.	.	.	.	.
N/C(Cc1cccs1)=N\OC(=O)COc1ccccc1Cl	/	.	.	.	.	.	.	?	.	.
CC1CCC2C(=O)N(c3ccc(S(=O)(=O)c4ccccc4)cc3)C(=O)C2C1 (stereo not drawn)	.	.	.	.	/	/	/	/	/	/
Clc1ccc2nc(C3CCN(Cc4nnnn4C4CCCCC4)CC3)[nH]c2c1	-4.43	.	.	.	.	.	.	.	?	.
CC(C)OC(=O)CCCNc1ccc([N+](=O)[O-])cc1[N+](=O)[O-]	.	.	.	/	/	/	/	/	/	/
CC1CCCCN1C(=O)CSc1ccc(-c2ccc(F)cc2)nn1 (stereo not drawn)	/	.	.	.	.	.	0.028	.	0.017	.
Cc1oc(-c2ccccc2)nc1C(=O)Nc1nccs1	7.75	.	.	/	.	0.0163	.	0.00969	.	0.0116
